From ChEMBL document CHEMBL1125276 (J Med Chem, 1991)

Legend:
[1] = test system: P388; experiment: Compound was tested for T/C range at optimal dose of 1.00 mg/kg for antitumor activity against P388 leukemia cells in mice.; type: functional, Mus musculus
[2] = test system: P388; experiment: Long-term survivors (LTS) for 60 days at optimal dose of 1.00 mg/kg for antitumor activity against P388 leukemia cells in 5 mice.; type: functional, Mus musculus
[3] = test system: L1210; experiment: Tested for the inhibition of L1210 cell proliferation.; type: functional, cell-based; settings: Mus musculus
Outline: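 L1210 cells were grown in RPMI 1640 with 10% FCS, 2 mM L-glutamine and 10 mM HEPES (pH 7.4). Exponential-phase cells (10^5 cells/mL) were exposed for 24 h to 5 drug concentrations in triplicate, then pulsed 3 h with 0.5 µCi/mL [3H]thymidine. Cells were harvested onto filters and counted. IC50 is 50% inhibition of incorporation versus untreated cells, given as the mean of 2–5 independent experiments.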

[4] = molecular target: Tubulin; experiment: The compound tested for the inhibition of tubulin polymerization.; type: functional
Outline: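 Tubulin was partially purified from dog brain by polymerization/depolymerization cycles and used at 0.5 mg/mL. Compounds were added in DMSO (10 µL per 500 µL reaction) at 10^-6 to 10^-9 M, with DMSO-only controls. Polymerization was followed by turbidity at 350 nm. Rates from two separate experiments were plotted against concentration, and IC50 was read graphically.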

[5] = test system: P388; experiment: Long-term survivors (LTS) for 60 days at optimal dose of 3.0 mg/kg for antitumor activity against P388 leukemia cells in 6 mice.; type: functional, Mus musculus
[6] = test system: P388; experiment: Compound was tested for T/C range at optimal dose of 3.0 mg/kg for antitumor activity against P388 leukemia cells in mice.; type: functional, Mus musculus
[7] = test system: P388; experiment: Long-term survivors (LTS) for 60 days at optimal dose of 1.00 mg/kg for antitumor activity against P388 leukemia cells in 12 mice.; type: functional, Mus musculus
[8] = test system: P388; experiment: Compound was tested for T/C range at optimal dose of 1.00 mg/kg for antitumor activity against P388 leukemia cells in mice; value ranges from 234-302; type: functional, Mus musculus
[9] = test system: P388; experiment: Compound was tested for T/C range at optimal dose of 40.0 mg/kg for antitumor activity against P388 leukemia cells in mice.; type: functional, Mus musculus
[10] = test system: P388; experiment: Long-term survivors (LTS) for 60 days at optimal dose of 40.0 mg/kg for antitumor activity against P388 leukemia cells in 6 mice.; type: functional, Mus musculus
[11] = test system: P388; experiment: Compound was tested for T/C range at optimal dose of 100 mg/kg for antitumor activity against P388 leukemia cells in mice; value ranges from 150-285; type: functional, Mus musculus
[12] = test system: P388; experiment: Long-term survivors (LTS) for 60 days at optimal dose of 100 mg/kg for antitumor activity against P388 leukemia cells in 54 mice.; type: functional, Mus musculus
[13] = test system: P388; experiment: Compound was tested for T/C range at optimal dose of 0.5 mg/kg for antitumor activity against P388 leukemia cells in mice; value ranges from 151-480; type: functional, Mus musculus
[14] = test system: P388; experiment: Long-term survivors (LTS) for 60 days at optimal dose of 0.5 mg/kg for antitumor activity against P388 leukemia cells in 96 mice.; type: functional, Mus musculus
[15] = test system: P388; experiment: Long-term survivors (LTS) for 60 days at optimal dose of 1.00 mg/kg for antitumor activity against P388 leukemia cells in 6 mice.; type: functional, Mus musculus

C=CC[C@H](NC(=O)[C@@]1(O)[C@H](O)[C@]2(CC)C=CCN3CC[C@@]4(c5cc([C@@]6(C(=O)OC)C[C@@H]7CN(CCc8c6[nH]c6ccccc86)C[C@](O)(CC)C7)c(OC)cc5N(C)[C@@H]14)[C@@H]32)P(=O)(OCC)OCC
T/C [1]: 294% | LTS [2]: 0 | IC50 [3]: 1.29 nM

CCOC(=O)CC(NC(=O)[C@@]1(O)[C@H](O)[C@]2(CC)C=CCN3CC[C@@]4(c5cc([C@@]6(C(=O)OC)C[C@@H]7CN(CCc8c6[nH]c6ccccc86)C[C@](O)(CC)C7)c(OC)cc5N(C)[C@@H]14)[C@@H]32)P(=O)(OCC)OCC (mixture of isomers)
IC50 [4]: 300 nM | IC50 [3]: 2.77 nM | LTS [5]: 0 | T/C [6]: 122%

C=CCC(NC(=O)[C@@]1(O)[C@H](O)[C@]2(CC)C=CCN3CC[C@@]4(c5cc([C@@]6(C(=O)OC)C[C@@H]7CN(CCc8c6[nH]c6ccccc86)C[C@](O)(CC)C7)c(OC)cc5N(C)[C@@H]14)[C@@H]32)P(=O)(OCC)OCC (some centres undefined)
LTS [7]: 2 | IC50 [4]: 300 nM | IC50 [3]: 3.7 nM | T/C [8]: 234%

CCOP(=O)(OCC)[C@@H](Cc1c[nH]c2ccccc12)NC(=O)[C@@]1(O)[C@H](O)[C@]2(CC)C=CCN3CC[C@@]4(c5cc([C@@]6(C(=O)OC)C[C@@H]7CN(CCc8c6[nH]c6ccccc86)C[C@](O)(CC)C7)c(OC)cc5N(C)[C@@H]14)[C@@H]32
T/C [9]: 197% | IC50 [4]: 100 nM | IC50 [3]: 36.7 nM | LTS [10]: 0

CCOP(=O)(OCC)[C@H](Cc1c[nH]c2ccccc12)NC(=O)[C@@]1(O)[C@H](O)[C@]2(CC)C=CCN3CC[C@@]4(c5cc([C@@]6(C(=O)OC)C[C@@H]7CN(CCc8c6[nH]c6ccccc86)C[C@](O)(CC)C7)c(OC)cc5N(C)[C@@H]14)[C@@H]32
T/C [9]: 188% | IC50 [4]: 100 nM | IC50 [3]: 64.7 nM | LTS [10]: 0

CCOC(=O)C(Cc1c[nH]c2ccccc12)NC(=O)[C@@]1(O)[C@H](O)[C@]2(CC)C=CCN3CC[C@@]4(c5cc([C@@]6(C(=O)OC)C[C@@H]7CN(CCc8c6[nH]c6ccccc86)C[C@](O)(CC)C7)c(OC)cc5N(C)[C@@H]14)[C@@H]32 (some centres undefined) [VINTRYPOL]
T/C [11]: 150% | IC50 [4]: 200 nM | LTS [12]: 2

CCOP(=O)(OCC)C(C)NC(=O)[C@@]1(O)[C@H](O)[C@]2(CC)C=CCN3CC[C@@]4(c5cc([C@@]6(C(=O)OC)C[C@@H]7CN(CCc8c6[nH]c6ccccc86)C[C@](O)(CC)C7)c(OC)cc5N(C)[C@@H]14)[C@@H]32 (mixture of isomers)
T/C [13]: 151% | IC50 [4]: 100 nM | IC50 [3]: 2.5 nM | LTS [14]: 7

CCOP(=O)(OCC)[C@@H](C)NC(=O)[C@@]1(O)[C@H](O)[C@]2(CC)C=CCN3CC[C@@]4(c5cc([C@@]6(C(=O)OC)C[C@@H]7CN(CCc8c6[nH]c6ccccc86)C[C@](O)(CC)C7)c(OC)cc5N(C)[C@@H]14)[C@@H]32
T/C [1]: 145% | IC50 [4]: 80 nM | IC50 [3]: 37 nM | LTS [15]: 0

CCOP(=O)(OCC)[C@H](NC(=O)[C@@]1(O)[C@H](O)[C@]2(CC)C=CCN3CC[C@@]4(c5cc([C@@]6(C(=O)OC)C[C@@H]7CN(CCc8c6[nH]c6ccccc86)C[C@](O)(CC)C7)c(OC)cc5N(C)[C@@H]14)[C@@H]32)C(C)C
IC50 [4]: 800 nM | IC50 [3]: 10.9 nM | LTS [5]: 0 | T/C [6]: 135%
